The subject of data set [1] is Mus musculus. Briefly: Antidepressant activity was assessed from the ability to antagonize reserpine-induced palpebral ptosis on peroral administration in mice;value ranges from (2.7-5.4.). In kind it is functional.
The subject of data set [2] is Mus musculus. Briefly: Pentylenetetrazole antagonistic activity on peroral administration in mice; inactive at this dose. Format: functional.
Data set [3] deals with Mus musculus. The data set is described as follows: Amphetamine antagonistic activity on peroral administration in mice; value ranges from (7.4-19.7.). Format: functional.
For data set [4], the system named is Mus musculus. The data set is described as follows: Antidepressant activity was assessed from the ability to antagonize reserpine-induced hypothermia on peroral administration in mice;value ranges from (11.1-31.). In kind it is functional.
The species entered for data set [5] is Sus scrofa. The data set is described as follows: Tested for in vitro reuptake inhibition of [3H]-5-hydroxy tryptamine in pig frontal synaptosomes. Format: functional. Conditions: Brain. An outline of the steps: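 Synaptosomes from frontal cortex of slaughterhouse pig brain take up [3H]-5-HT (4 nM) with the compound present. Nonspecific uptake is defined with chlorimipramine and also by incubating at 0–4 °C without drug. IC50 for specific uptake by log-probit analysis, four concentrations, each in triplicate.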

For data set [6], the species on record is Sus scrofa. The data set is described as follows: Tested for in vitro reuptake inhibition of [3H]dopamine in pig striatal synaptosomes. To be noted: Brain. In kind it is functional. Summed up: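 Pig corpus striatum synaptosomes (slaughterhouse brains) take up [3H]DA (2 nM) with the compound present. Nonspecific transport is defined with benztropine and also by incubation at 0–4 °C without drug. IC50 for specific uptake by log-probit analysis over four concentrations, each in triplicate.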

For data set [7], the species on record is Sus scrofa. The data set is described as follows: Tested for in vitro reuptake inhibition of [3H]norepinephrine in pig occipital synaptosomes. Format: functional. Conditions: Brain. An outline of the steps:
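[3H]NE (15 nM) uptake into occipital cortex synaptosomes from slaughterhouse pig brain, measured with the compound present. Nonspecific transport is defined with desipramine and also by incubation at 0–4 °C without drug. IC50 for specific uptake from log-probit analysis, four concentrations, each in triplicate.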

Data set [8] relates to Mus musculus. Briefly: Compound dose that causes lethality (acute toxicity) was determined by administering perorally in mice. In kind it is organism-based. To be noted: in vivo, po.
For data set [9], the system named is Mus musculus. The data set is described as follows: Antidepressant activity was assessed from the ability to antagonize reserpine-induced palpebral ptosis on peroral administration in mice.;Value ranges from (0.9-3.1). Format: functional.
Data set [10] concerns Mus musculus. The data set is described as follows: Amphetamine antagonistic activity on peroral administration in mice.;value ranges from (5.1-5.9). In kind it is functional.
For data set [11], the system named is Mus musculus. Briefly: Antidepressant activity was assessed from the ability to antagonize reserpine-induced hypothermia on peroral administration in mice;value ranges from (13.5-19.1). In kind it is functional.
Data set [12] deals with Mus musculus. The data set is described as follows: Antidepressant activity was assessed from the ability to antagonize reserpine-induced palpebral ptosis on peroral administration in mice; Value ranges from (1.3-3.4). In kind it is functional.
The test system of data set [13] is Mus musculus. Briefly: Pentylenetetrazole antagonistic activity on peroral administration in mice; Value ranges from (24.5-41.4). In kind it is functional.
Data set [14] has as its system Mus musculus. The data set is described as follows: Amphetamine antagonistic activity on peroral administration in mice; Value ranges from (29.4-65.9). Format: functional.
The test system of data set [15] is Mus musculus. Briefly: Antidepressant activity was assessed from the ability to antagonize reserpine-induced palpebral ptosis on peroral administration in; inactive at this dose. In kind it is functional.
Data set [16] concerns Mus musculus. Briefly: Pentylenetetrazole antagonistic activity on peroral administration in mice; inactive at this dose.. In kind it is functional.
In data set [17] the test system is Mus musculus. Briefly: Amphetamine antagonistic activity on peroral administration in mice; inactive at this dose. In kind it is functional.
For data set [18], the system named is Mus musculus. The data set is described as follows: Antidepressant activity was assessed from the ability to antagonize reserpine-induced hypothermia on peroral administration in mice;inactive at this dose.. In kind it is functional.

In general, IC50 refers to the concentration that gives 50% inhibition. Lower therefore signals greater potency in that assay.

Take `CCOc1ccccc1OCC1CCCNC1` (stereo not given): the ED with Mus musculus [1] is 3.7 mg/kg; in the data set with Mus musculus [2] it was above 50 mg/kg; in the data set with Mus musculus [3], 9.4 mg/kg; in the data set on Mus musculus [4], 17 mg/kg. Further, the figures for the IC50 in the data set listed under Sus scrofa [5], in the data set listed under Sus scrofa [6] and in the data set listed under Sus scrofa [7] were 95 µM, 62 µM and 0.97 µM, respectively. Further, the LD in the data set on Mus musculus [8] was 300 mg/kg.

`CCOc1ccccc1OCC1(O)CCCNC1` (stereo not given): the ED with Mus musculus [9] was 1.5 mg/kg; with Mus musculus [2], above 50 mg/kg; with Mus musculus [10], 5.5 mg/kg; in the data set with Mus musculus [11], 15.2 mg/kg. Besides, the concentration for half-maximal inhibition (IC50) in the data set filed under Sus scrofa [5] came to 65 µM; in the data set filed under Sus scrofa [6] it was 20 µM; in the data set filed under Sus scrofa [7], 0.66 µM. The molecule further returned an LD with Mus musculus [8] of 150 mg/kg.

On to `CNCCCN1c2ccccc2CCc2ccccc21` [DESIPRAMINE], for which the ED with Mus musculus [12] was 1.8 mg/kg; with Mus musculus [13] it was 33.1 mg/kg; with Mus musculus [14], 40.3 mg/kg. Also, the IC50 in the data set listed under Sus scrofa [5] came to 0.42 µM; in the data set listed under Sus scrofa [6], 6.1 µM; in the data set listed under Sus scrofa [7], 0.0032 µM. The LD in the data set with Mus musculus [8] came out at 300 mg/kg.

Consider `CCOc1ccccc1OCC1CNCCO1` (stereo not given) [VILOXAZINE], for which the 50% inhibitory concentration (IC50) in the data set listed under Sus scrofa [5] turned out to be 20 µM; in the data set listed under Sus scrofa [6], 38 µM; in the data set filed under Sus scrofa [7] it was 0.22 µM. Moreover, in the data set on Mus musculus [8], the LD is 600 mg/kg.

With `CCOc1ccccc1OCC1(OC)CCCNC1` (stereo not given), the ED with Mus musculus [15] was above 25 mg/kg; with Mus musculus [16] it was above 50 mg/kg; in the data set with Mus musculus [17], above 50 mg/kg; in the data set on Mus musculus [18] it was above 25 mg/kg. For the same molecule, the values for the half-inhibitory concentration (IC50) in the data set listed under Sus scrofa [5], in the data set filed under Sus scrofa [6] and in the data set listed under Sus scrofa [7] were 110 µM, 68 µM and 1.3 µM, respectively. Further, in the data set with Mus musculus [8], the LD turned out to be 200 mg/kg.

The values are drawn from ChEMBL document CHEMBL1123586, “3-[(2-ethoxyphenoxy)methyl]piperidine derivatives. Synthesis and antidepressant activity” (J Med Chem, 1987).
